# Results reported in ChEMBL document CHEMBL4425124, “Structure-Activity Relationship Studies on Tetrahydroisoquinoline Derivatives: [4'-(6,7-Dimethoxy-3,4-dihydro-1H-isoquinolin-2-ylmethyl)biphenyl-4-ol] (MC70) Conjugated through Flexible Alkyl Chains with Furazan Moieties Gives Rise to Potent and Selective Ligands of P-glycoprotein” (J Med Chem, 2016).
# Assays:
# [1] = target: T1, ATP-dependent translocase ABCB1 (Homo sapiens, UniProt P08183); assay: Activation of MDR1 (unknown origin) ATPase activity expressed in MDCK cells assessed as decrease in ATP level after 2 hrs by ATPlite assay; assay type: cell-based
# T1 sequence (P08183 whole entry): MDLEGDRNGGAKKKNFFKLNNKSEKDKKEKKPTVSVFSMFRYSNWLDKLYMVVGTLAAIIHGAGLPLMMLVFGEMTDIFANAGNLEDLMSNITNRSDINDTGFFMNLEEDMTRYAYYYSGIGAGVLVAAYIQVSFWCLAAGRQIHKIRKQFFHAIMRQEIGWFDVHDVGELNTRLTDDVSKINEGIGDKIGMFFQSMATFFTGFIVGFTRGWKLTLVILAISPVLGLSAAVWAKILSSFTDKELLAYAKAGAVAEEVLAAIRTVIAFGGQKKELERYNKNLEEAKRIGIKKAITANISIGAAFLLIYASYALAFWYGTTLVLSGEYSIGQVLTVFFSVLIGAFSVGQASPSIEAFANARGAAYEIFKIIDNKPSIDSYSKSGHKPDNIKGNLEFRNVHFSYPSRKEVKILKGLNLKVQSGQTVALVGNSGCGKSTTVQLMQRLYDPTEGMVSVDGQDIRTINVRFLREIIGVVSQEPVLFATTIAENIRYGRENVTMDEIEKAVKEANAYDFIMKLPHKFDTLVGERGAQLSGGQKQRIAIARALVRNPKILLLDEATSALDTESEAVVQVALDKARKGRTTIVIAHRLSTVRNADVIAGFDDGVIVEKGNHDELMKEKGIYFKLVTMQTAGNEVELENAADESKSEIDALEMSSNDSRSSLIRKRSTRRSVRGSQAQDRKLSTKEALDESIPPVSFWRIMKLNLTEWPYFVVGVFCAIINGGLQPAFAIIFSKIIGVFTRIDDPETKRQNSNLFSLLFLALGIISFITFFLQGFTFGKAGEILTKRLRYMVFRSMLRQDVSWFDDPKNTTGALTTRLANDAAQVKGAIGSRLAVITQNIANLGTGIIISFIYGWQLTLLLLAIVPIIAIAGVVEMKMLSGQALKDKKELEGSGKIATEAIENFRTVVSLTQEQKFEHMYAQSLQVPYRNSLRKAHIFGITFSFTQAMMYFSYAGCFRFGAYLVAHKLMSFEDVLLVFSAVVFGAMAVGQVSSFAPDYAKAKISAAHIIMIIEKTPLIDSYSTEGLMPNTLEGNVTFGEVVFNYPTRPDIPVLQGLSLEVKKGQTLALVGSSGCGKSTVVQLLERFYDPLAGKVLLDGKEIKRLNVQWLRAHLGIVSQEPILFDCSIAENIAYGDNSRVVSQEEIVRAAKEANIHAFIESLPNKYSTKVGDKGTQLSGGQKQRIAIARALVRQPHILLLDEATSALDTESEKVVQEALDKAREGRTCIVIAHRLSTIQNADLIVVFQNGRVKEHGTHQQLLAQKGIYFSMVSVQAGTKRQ
# In short: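 MDCK-MDR1 cells seeded at 2x10⁴/well, grown overnight at 37 °C, 5% CO₂, then exposed to test compounds in complete medium at varying concentrations for 2 h. Cells lysed, luciferase substrate added, 10 min dark adaptation, luminescence read as cellular ATP level. Mean of three independent experiments, duplicate samples.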
# [2] = target: T2, Broad substrate specificity ATP-binding cassette transporter ABCG2 (Homo sapiens, UniProt Q9UNQ0); assay: Inhibition of BCRP (unknown origin)
# T2 sequence (Q9UNQ0 whole entry): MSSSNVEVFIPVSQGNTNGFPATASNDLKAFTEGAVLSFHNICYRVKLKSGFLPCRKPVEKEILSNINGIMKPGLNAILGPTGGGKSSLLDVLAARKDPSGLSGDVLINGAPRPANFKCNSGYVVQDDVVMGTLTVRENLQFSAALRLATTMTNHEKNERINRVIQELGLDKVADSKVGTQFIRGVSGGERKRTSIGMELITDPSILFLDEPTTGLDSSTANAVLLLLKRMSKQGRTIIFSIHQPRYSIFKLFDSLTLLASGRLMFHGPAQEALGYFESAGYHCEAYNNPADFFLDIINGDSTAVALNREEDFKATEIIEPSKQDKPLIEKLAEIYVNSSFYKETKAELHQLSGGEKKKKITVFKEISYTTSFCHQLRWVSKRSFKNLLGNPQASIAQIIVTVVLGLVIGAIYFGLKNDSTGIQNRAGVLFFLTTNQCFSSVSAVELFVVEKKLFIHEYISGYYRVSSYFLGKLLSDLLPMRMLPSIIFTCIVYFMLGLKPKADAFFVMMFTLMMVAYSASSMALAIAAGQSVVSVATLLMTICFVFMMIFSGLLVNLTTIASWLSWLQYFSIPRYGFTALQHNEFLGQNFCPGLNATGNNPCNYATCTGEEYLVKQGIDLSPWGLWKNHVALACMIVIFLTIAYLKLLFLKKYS
# MCF7 = assay: Cytotoxicity against human MCF7 cells assessed as inhibition of cell proliferation at 0.1 uM after 24 hrs by MTT assay; assay type: cell-based; settings: mcf7, 24 h
# In short: (§1)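 MTT growth assay. 30000 cells/well seeded on day 1; drugs added on day 2 over 0.1–100 μM, with solvent (ethanol, DMSO) controls. After 24 or 48 h, MTT 0.5 mg/mL for 3 h at 37 °C. Formazan dissolved in DMSO, absorbance read at 570 and 630 nm.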
# MDCK [3] = assay: Cytotoxicity against MDCK cells expressing MDR1 assessed as inhibition of cell proliferation at 0.1 uM after 48 hrs by MTT assay; assay type: ADME, cell-based, Canis lupus familiaris; settings: dog; in short: as §1
# [4] = target: T1, ATP-dependent translocase ABCB1; assay: Inhibition of MDR1 (unknown origin) expressed in MDCK cells assessed as decrease in calcein-AM transport after 30 mins by fluorescence assay; assay type: cell-based
# In short: (§2)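 MDCK-MDR1 or MDCK-MRP1 cells (50,000/well) grown to confluence overnight. Compounds in medium preincubated 30 min at 37 °C, then calcein-AM (2.5 μM final, in PBS) added for 30 min. Three ice-cold PBS washes; fluorescence read at ex 485/em 535 nm. Increase over untreated basal fluorescence fitted against log[dose] for EC50. Mean of three independent experiments, duplicate samples.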
# [5] = target: Multidrug resistance-associated protein 1 (Homo sapiens, UniProt P33527); assay: Inhibition of MRP1 (unknown origin) expressed in MDCK cells assessed as decrease in calcein-AM transport at 10^-4 M after 30 mins by fluorescence assay; assay type: cell-based; settings: 0.5 h, 100 µM; in short: as §2
# Multidrug resistance-associated protein 1, sequence (P33527 whole entry): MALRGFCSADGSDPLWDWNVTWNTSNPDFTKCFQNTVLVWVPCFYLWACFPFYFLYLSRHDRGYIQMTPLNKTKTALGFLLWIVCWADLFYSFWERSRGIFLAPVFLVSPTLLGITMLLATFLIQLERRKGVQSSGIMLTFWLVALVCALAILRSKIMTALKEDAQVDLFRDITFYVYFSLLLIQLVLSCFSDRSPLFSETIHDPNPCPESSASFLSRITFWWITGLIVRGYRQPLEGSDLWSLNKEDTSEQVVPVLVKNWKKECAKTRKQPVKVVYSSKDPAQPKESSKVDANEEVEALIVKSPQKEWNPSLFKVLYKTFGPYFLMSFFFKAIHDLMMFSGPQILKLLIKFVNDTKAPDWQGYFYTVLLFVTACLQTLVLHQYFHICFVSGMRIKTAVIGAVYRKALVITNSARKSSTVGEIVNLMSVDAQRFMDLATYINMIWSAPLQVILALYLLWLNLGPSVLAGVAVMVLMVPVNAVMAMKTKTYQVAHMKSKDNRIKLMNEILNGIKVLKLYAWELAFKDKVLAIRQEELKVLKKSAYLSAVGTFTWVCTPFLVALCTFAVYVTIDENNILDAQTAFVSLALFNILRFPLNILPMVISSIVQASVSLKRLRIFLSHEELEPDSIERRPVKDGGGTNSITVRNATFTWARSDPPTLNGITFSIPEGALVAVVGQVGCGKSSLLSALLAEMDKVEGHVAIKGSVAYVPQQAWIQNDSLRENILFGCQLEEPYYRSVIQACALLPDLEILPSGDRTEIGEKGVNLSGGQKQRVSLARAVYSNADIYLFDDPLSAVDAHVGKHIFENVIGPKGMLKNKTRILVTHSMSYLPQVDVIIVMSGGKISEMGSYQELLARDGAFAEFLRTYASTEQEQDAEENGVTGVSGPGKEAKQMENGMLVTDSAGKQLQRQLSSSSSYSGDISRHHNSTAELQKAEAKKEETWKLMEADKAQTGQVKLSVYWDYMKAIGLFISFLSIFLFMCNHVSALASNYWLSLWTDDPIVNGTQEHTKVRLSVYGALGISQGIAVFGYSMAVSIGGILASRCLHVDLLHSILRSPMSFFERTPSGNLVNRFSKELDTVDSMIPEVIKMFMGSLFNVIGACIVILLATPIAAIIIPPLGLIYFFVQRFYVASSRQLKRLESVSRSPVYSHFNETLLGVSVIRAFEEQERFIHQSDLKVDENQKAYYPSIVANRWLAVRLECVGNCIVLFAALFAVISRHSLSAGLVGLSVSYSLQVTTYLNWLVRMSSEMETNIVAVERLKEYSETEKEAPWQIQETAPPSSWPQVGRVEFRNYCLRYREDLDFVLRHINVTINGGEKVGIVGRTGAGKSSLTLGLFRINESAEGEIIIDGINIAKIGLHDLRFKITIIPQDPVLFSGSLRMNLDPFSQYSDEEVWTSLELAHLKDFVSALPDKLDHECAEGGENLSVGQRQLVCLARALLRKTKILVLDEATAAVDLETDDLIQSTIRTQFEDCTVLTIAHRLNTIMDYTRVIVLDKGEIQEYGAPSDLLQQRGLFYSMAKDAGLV
# P-gp (ABCB1) = P-gp (ABCB1) (Homo sapiens, UniProt P08183); assay: Substrate activity at p-gp in human Caco2 cells assessed as ratio of apparent permeability across basolateral to apical over apical to basolateral side at 100 uM after 120 mins by UV-Vis spectroscopy; assay type: ADME, cell-based; settings: Caco-2
# P-gp (ABCB1), sequence (P08183 whole entry): as the sequence (P08183 whole entry) above
# In short: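 Caco-2 monolayers cultured 21 days, with TEER checked before and after the experiment. Compounds at 100 μM in HBSS pH 7.4, applied apical or basolateral, 120 min at 37 °C after 30 min buffer preincubation. Acceptor concentration measured by UV–vis. Papp = [VA/(area×time)]×([drug]acceptor/[drug]initial), area 0.11 cm², 7200 s. Two independent experiments.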
# MDCK [6] = assay: Cytotoxicity against MDCK cells expressing MDR1 assessed as inhibition of cell proliferation at 1 uM after 24 hrs by MTT assay; assay type: ADME, cell-based, Canis lupus familiaris; settings: dog; in short: as §1
SMILES,Activity [1],EC50 [2] [nM],Activity (MCF7),Activity (MDCK [3]),EC50 [4] [nM],inhibition (INH) [5],"efflux ratio at 2 h, 100 µM (P-gp (ABCB1))",Activity (MDCK [6])
COc1cc2c(cc1OC)CN(Cc1ccc(-c3ccc(OCCCOc4nonc4OCc4ccccc4)cc3)cc1)CC2,Not Active,> 100000,Toxic,Toxic,0.97,Not Active,3,Non-Toxic
COc1cc2c(cc1OC)CN(Cc1ccc(-c3ccc(OCCOc4nonc4OCc4ccccc4)cc3)cc1)CC2,Not Active,,,,290,Not Active,4.9,
COc1cc2c(cc1OC)CN(Cc1ccc(-c3ccc(OCCCOc4nonc4C)cc3)cc1)CC2,Not Active,,,,350,Not Active,4,
COc1cc2c(cc1OC)CN(Cc1ccc(-c3ccc(OCCOc4nonc4[S+]([O-])c4ccccc4)cc3)cc1)CC2 (configuration not stated),Not Active,> 100000,Toxic,Toxic,0.9,Not Active,4.6,Non-Toxic
COc1cc2c(cc1OC)CN(Cc1ccc(-c3ccc(OCCCCOc4nonc4OC)cc3)cc1)CC2,Not Active,,,,290,Not Active,3,
COc1cc2c(cc1OC)CN(Cc1ccc(-c3ccc(OCCCOc4nonc4C#N)cc3)cc1)CC2,Not Active,,,,1050,Not Active,4.9,
COc1cc2c(cc1OC)CN(Cc1ccc(-c3ccc(OCCCOc4nonc4OC)cc3)cc1)CC2,Not Active,,,,54,Not Active,3.2,
COc1cc2c(cc1OC)CN(Cc1ccc(-c3ccc(OCCCOc4nonc4S(=O)(=O)c4ccccc4)cc3)cc1)CC2,Not Active,,,,380,Not Active,2.5,
COc1cc2c(cc1OC)CN(Cc1ccc(-c3ccc(OCCCOc4nonc4Oc4ccccc4)cc3)cc1)CC2,Not Active,,,,1180,Not Active,3.8,
COc1cc2c(cc1OC)CN(Cc1ccc(-c3ccc(OCCCOc4nonc4[S+]([O-])c4ccccc4)cc3)cc1)CC2 (configuration not stated),Not Active,> 100000,Toxic,Toxic,1.3,Not Active,2.6,Non-Toxic
COc1cc2c(cc1OC)CN(Cc1ccc(-c3ccc(OCCOc4nonc4OC)cc3)cc1)CC2,Active,> 100000,Toxic,Toxic,0.6,Not Active,3.2,Non-Toxic
COc1cc2c(cc1OC)CN(Cc1ccc(-c3ccc(OCCOc4nonc4C#N)cc3)cc1)CC2,Not Active,,,,1200,Not Active,4.7,
COc1cc2c(cc1OC)CN(Cc1ccc(-c3ccc(OCCCOc4nonc4Sc4ccccc4)cc3)cc1)CC2,Not Active,,,,1170,Not Active,4.7,
COc1cc2c(cc1OC)CN(Cc1ccc(-c3ccc(OCCCOc4nonc4-c4ccccc4)cc3)cc1)CC2,Not Active,,,,3300,Not Active,20,
